Laboratory results: ChEMBL document CHEMBL1781968, “δ-Carbolines and their ring-opened analogs: synthesis and evaluation against fungal and bacterial opportunistic pathogens” (Eur J Med Chem, 2011)
≈ marks a conversion by molar mass, not a printed value.

Assays:
[1] = tested on: Mycobacterium intracellulare; assay: Antibacterial activity against Mycobacterium intracellular ATCC 23068 by alamar blue method; type: functional, organism-based
Summary of the method: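 Modified Alamar blue method (Franzblau). Samples in DMSO serially diluted in 0.9% saline, in duplicate, final concentrations starting at 20 μg/mL. Inoculum adjusted to 0.5 McFarland, then diluted in Middlebrook 7H9 with OADC enrichment plus 5% Alamar blue. Fluorescence read (ex 544/em 590 nm) before and after incubation. IC50 from percent growth versus concentration. MIC is no detectable growth.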

Staphylococcus aureus [2] = assay: Antibacterial activity against methicillin-resistant Staphylococcus aureus ATCC 33591 by NCCLS method; type: functional, organism-based
Summary of the method: (§1)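 Broth microdilution (modified NCCLS). Samples in DMSO serially diluted in 0.9% saline, tested in duplicate, highest final concentration 20 μg/mL. Inoculum matched to 0.5 McFarland standard by absorbance at 630 nm, then diluted in cation-adjusted Mueller–Hinton broth. Growth, solvent and medium controls on each plate. Absorbance at 530 nm read before and after incubation. IC50 taken from percent growth versus concentration plot; MIC is lowest concentration with no detectable growth; MBC is lowest concentration killing the organism.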

Staphylococcus aureus [3] = assay: Antibacterial activity against Staphylococcus aureus ATCC 29213 by NCCLS method; type: functional, organism-based; summary of the method: as §1
Escherichia coli = assay: Antibacterial activity against Escherichia coli by NCCLS method; type: functional, organism-based
Summary of the method: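 Modified NCCLS broth microdilution. DMSO-dissolved samples serially diluted in 0.9% saline, tested in duplicate, final concentrations starting at 20 μg/mL. Inoculum set to 0.5 McFarland (absorbance 630 nm) and diluted in cation-adjusted Mueller–Hinton broth. Growth, solvent and medium controls on each plate. Read at 530 nm before and after incubation. IC50 from percent growth versus concentration. MIC is lowest concentration with no detectable growth.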

Aspergillus fumigatus = assay: Antifungal activity against Aspergillus fumigatus ATCC 204305 by NCCLS method; type: functional, organism-based
Summary of the method: (§2)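 Modified NCCLS microdilution for fungi. Samples in DMSO serially diluted with 0.9% saline, in duplicate, final concentrations from 20 μg/mL down. Inocula matched to 0.5 McFarland (630 nm) and diluted in Sabouraud dextrose broth. Growth, solvent and medium controls included. OD 530 nm read before and after incubation. IC50 from percent growth curve. MIC is no detectable growth. MFC is lowest concentration killing the organism.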

[4] = Cytotoxicity against african green monkey Vero cell after 48 hrs by neutral red uptake assay; type: cell-based; conditions: chlorocebus sabaeus, Vero cells; read-out: TC50
Summary of the method: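 VERO kidney fibroblasts seeded at 25,000 cells/well and incubated 24 h. Compounds added, highest concentration 10 μg/mL, then 48 h further incubation. Viable cells measured by neutral red assay. IC50 taken from growth-inhibition dose curves. Doxorubicin as positive control, DMSO as vehicle control.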

Candida albicans = assay: Antifungal activity against Candida albicans ATCC 90028 by NCCLS method; type: functional, organism-based; summary of the method: as §2
Cryptococcus neoformans = assay: Antifungal activity against Cryptococcus neoformans ATCC 90113 by NCCLS method; type: functional, organism-based; summary of the method: as §2

SMILES	IC50 [1]	MBC [1]	MIC [1]	IC50 (Staphylococcus aureus [2])	MBC (Staphylococcus aureus [2])	MIC (Staphylococcus aureus [2])	IC50 (Staphylococcus aureus [3])	MBC (Staphylococcus aureus [3])	MIC (Staphylococcus aureus [3])	IC50 (Escherichia coli)	MBC (Escherichia coli)	MIC (Escherichia coli)	MFC (Aspergillus fumigatus)	MIC (Aspergillus fumigatus)	CC50 at 48 h [4]	further results
Cc1cccc(N(CCCCCC2CCCCC2)c2ccc[n+](C)c2)c1.[I-]	1.1 µg/mL	5 µg/mL	1.3 µg/mL	1.2 µg/mL	5 µg/mL	2.5 µg/mL	0.7 µg/mL	5 µg/mL	1.3 µg/mL	7.7 µg/mL	> 20 µg/mL	> 20 µg/mL				
O=C(O)c1cn(C2CC2)c2cc(N3CCNCC3)c(F)cc2c1=O [CIPROFLOXACIN]		> 20 µg/mL	0.5 µg/mL (≈ 1.51 µM)		0.5 µg/mL (≈ 1.51 µM)	0.3 µg/mL (≈ 0.905 µM)		0.5 µg/mL (≈ 1.51 µM)	0.3 µg/mL (≈ 0.905 µM)	0.005 µg/mL (≈ 0.0151 µM)	0.6 µg/mL (≈ 1.81 µM)	0.3 µg/mL (≈ 0.905 µM)				
CSc1ccc(N(CCCCCC2CCCCC2)c2ccc[n+](C)c2)cc1.[I-]	1 µg/mL	5 µg/mL	1.3 µg/mL	1 µg/mL	2.5 µg/mL	2.5 µg/mL	0.3 µg/mL	5 µg/mL	0.6 µg/mL	5.2 µg/mL	20 µg/mL	20 µg/mL	10 µg/mL	10 µg/mL	> 10 µg/mL	
C[n+]1cccc2c1c1cc(Cl)ccc1n2CCCCCC1CCCCC1.[I-]	0.7 µg/mL	2.5 µg/mL	1.3 µg/mL	1.3 µg/mL	10 µg/mL	2.5 µg/mL	0.5 µg/mL	10 µg/mL	1.3 µg/mL	5.9 µg/mL	> 20 µg/mL	> 20 µg/mL	20 µg/mL	20 µg/mL	> 10 µg/mL	IC50 (Aspergillus fumigatus): 16 µg/mL; IC50 (Candida albicans): 2 µg/mL; MFC (Candida albicans): 5 µg/mL; MIC (Candida albicans): 5 µg/mL; IC50 (Cryptococcus neoformans): 0.4 µg/mL; MFC (Cryptococcus neoformans): 0.6 µg/mL; MIC (Cryptococcus neoformans): 0.6 µg/mL
C[n+]1cccc(N(CCCCCC2CCCCC2)c2ccc(C(F)(F)F)cc2)c1.[I-]	1 µg/mL	1.3 µg/mL	1.3 µg/mL	0.9 µg/mL	2.5 µg/mL	2.5 µg/mL				3.5 µg/mL	20 µg/mL	20 µg/mL	5 µg/mL	2.5 µg/mL	> 10 µg/mL	
C[n+]1cccc(N(CCCCCC2CCCCC2)c2ccccc2C(F)(F)F)c1.[I-]	1.2 µg/mL	2.5 µg/mL	3.5 µg/mL	0.6 µg/mL	5 µg/mL	1.3 µg/mL	0.3 µg/mL	10 µg/mL	0.3 µg/mL	9.1 µg/mL	> 20 µg/mL	> 20 µg/mL				
C[n+]1cccc(N(CCCCCC2CCCCC2)c2cccc(Cl)c2)c1.[I-]	2.1 µg/mL	5 µg/mL	2.5 µg/mL	1.3 µg/mL	5 µg/mL	2.5 µg/mL	0.34 µg/mL	5 µg/mL	0.63 µg/mL	6.5 µg/mL	> 20 µg/mL	> 20 µg/mL	20 µg/mL	20 µg/mL	> 10 µg/mL	IC50 (Aspergillus fumigatus): 12 µg/mL; IC50 (Cryptococcus neoformans): 0.72 µg/mL
CCc1ccc(N(CCCCCC2CCCCC2)c2ccc[n+](C)c2)cc1.[I-]	0.6 µg/mL	5 µg/mL	1.3 µg/mL	0.7 µg/mL	2.5 µg/mL	1.3 µg/mL	0.2 µg/mL	5 µg/mL	3 µg/mL	4 µg/mL	20 µg/mL	20 µg/mL				
Cc1ccc(N(CCCCCC2CCCCC2)c2ccc[n+](C)c2)cc1.[I-]	1.5 µg/mL	2.5 µg/mL	2.5 µg/mL	1 µg/mL	2.5 µg/mL	2.5 µg/mL				4.5 µg/mL	> 20 µg/mL	20 µg/mL	5 µg/mL	5 µg/mL	> 10 µg/mL	
C[C@@H]1[C@H](O)[C@@H](C)/C=C/C=C/C=C/C=C/C=C/C=C/C=C/[C@H](O[C@@H]2O[C@H](C)[C@@H](O)[C@H](N)[C@@H]2O)C[C@@H]2O[C@](O)(C[C@@H](O)C[C@@H](O)[C@H](O)CC[C@@H](O)C[C@@H](O)CC(=O)O[C@H]1C)C[C@H](O)[C@H]2C(=O)O [AMPHOTERICIN B]													5 µg/mL (≈ 5.41 µM)	1.3 µg/mL (≈ 1.41 µM)		MFC (Cryptococcus neoformans): 0.63 µg/mL (≈ 0.682 µM); MIC (Cryptococcus neoformans): 0.63 µg/mL (≈ 0.682 µM)
C[n+]1cccc(N(CCCCCC2CCCCC2)c2cccc(C(F)(F)F)c2)c1.[I-]	2 µg/mL	2.5 µg/mL	2.5 µg/mL	1.5 µg/mL	5 µg/mL	2.5 µg/mL				4.5 µg/mL	> 20 µg/mL	> 20 µg/mL				
C[n+]1c2ccccc2cc2[nH]c3ccccc3c21.[I-] [CRYPTOLEPTINE IODIDE]				20 µg/mL			10 µg/mL								3.2 µg/mL	MIC (Candida albicans): > 250 µg/mL; MIC (Cryptococcus neoformans): 12.5 µg/mL
C[n+]1cccc2c1c1ccccc1n2CCCCCC1CCCCC1.[I-]	0.55 µg/mL	2.5 µg/mL	1.3 µg/mL	1.5 µg/mL	5 µg/mL	2.5 µg/mL				5 µg/mL	> 20 µg/mL	> 20 µg/mL	5 µg/mL	0.63 µg/mL	7.5 µg/mL	IC50 (Aspergillus fumigatus): 0.45 µg/mL; IC50 (Candida albicans): 3 µg/mL; MFC (Candida albicans): > 20 µg/mL; MIC (Candida albicans): 5 µg/mL; IC50 (Cryptococcus neoformans): 0.45 µg/mL; MFC (Cryptococcus neoformans): 5 µg/mL; MIC (Cryptococcus neoformans): 0.63 µg/mL
COc1ccccc1N(CCCCCC1CCCCC1)c1ccc[n+](C)c1.[I-]	1.9 µg/mL	2.5 µg/mL	2.5 µg/mL	1.2 µg/mL	20 µg/mL	5 µg/mL	0.4 µg/mL	20 µg/mL	0.6 µg/mL	14 µg/mL	> 20 µg/mL	> 20 µg/mL				
C[n+]1cccc(N(CCCCCC2CCCCC2)c2ccccc2Cl)c1.[I-]	2.1 µg/mL	5 µg/mL	2.5 µg/mL	1.1 µg/mL	10 µg/mL	2.5 µg/mL	0.3 µg/mL	10 µg/mL	0.6 µg/mL	7.6 µg/mL	> 20 µg/mL	> 20 µg/mL	> 20 µg/mL	> 20 µg/mL		
C[n+]1cccc(N(CCCCCC2CCCCC2)c2ccc(Cl)cc2)c1.[I-]	1 µg/mL		1.6 µg/mL				1.5 µg/mL		3.1 µg/mL				> 20 µg/mL	1.6 µg/mL	> 10 µg/mL	MFC (Candida albicans): > 20 µg/mL
Cc1ccccc1N(CCCCCC1CCCCC1)c1ccc[n+](C)c1.[I-]	1.6 µg/mL	2.5 µg/mL	2.5 µg/mL	1 µg/mL	10 µg/mL	2.5 µg/mL	0.3 µg/mL	10 µg/mL	0.6 µg/mL	9.4 µg/mL	> 20 µg/mL	> 20 µg/mL				
C[n+]1cccc(N(CCCCCC2CCCCC2)c2ccccc2)c1.[I-]	2.1 µg/mL	2.5 µg/mL	2.5 µg/mL	3.4 µg/mL	20 µg/mL	10 µg/mL	0.7 µg/mL	10 µg/mL	1.3 µg/mL	7.6 µg/mL	> 20 µg/mL	> 20 µg/mL	> 20 µg/mL	> 20 µg/mL	> 10 µg/mL	IC50 (Aspergillus fumigatus): 20 µg/mL; MFC (Candida albicans): > 20 µg/mL
